Activity calls are given as the source filed them. The rule behind the calls is not given here.
Experiments:
[1] = tested on: CREB-binding protein/Histone acetyltransferase p300/Cellular tumor antigen p53 (Homo sapiens), P04637+Q09472+Q92793 [Y220C]; assay: AceTAC activity at FLAG-tagged p53Y220C mutant (unknown origin) expressed in human NCI-H1299 cells expressing p300/CBP assessed as increase in p53 acetylation at lysine 382 residue at 10 uM incubated for 24 hrs by western blot analysis relative to control; assay type: cell-based
Procedure, shortened: (§1)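 NCI-H1299 (p53Y220C) cells were treated at 0.1–10 μM (0.1, 0.3, 1, 3 or 10 μM) for 24 h. Lysates were Western blotted for p53 and p53K382ac, with vinculin as loading control. p53K382ac was normalised to total p53Y220C and quantified from two or three independent experiments.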

[2] = tested on: CREB-binding protein/Histone acetyltransferase p300/Cellular tumor antigen p53 (Homo sapiens), P04637+Q09472+Q92793 [Y220C]; assay: AceTAC activity at FLAG-tagged p53Y220C mutant (unknown origin ) expressed in human NCI-H1299 cells expressing p300/CBP assessed as increase in p53 acetylation at lysine 382 residue at 1 uM incubated for 24 hrs by western blot analysis; assay type: cell-based
Procedure, shortened: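 NCI-H1299 cells stably expressing p53Y220C, treated 24 h at 1 or 10 μM. Lysates were Western blotted for total p53 and p53 K382ac, with vinculin as loading control. Blots are representative of at least two independent experiments.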

NCI-H1299 [3] = assay: Antiproliferative activity against human NCI-H1299 cells expressing p53Y220C mutant assessed as reduction in cell viability incubated for 3 days by WST-8 assay; assay type: functional; details: NCI-H1299, 72 h, time 3 day
Procedure, shortened: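 NCI-H1299 p53Y220C cells were exposed to compound over a concentration range for 72 h, in some runs after 72 h of control or p300 siRNA, before the viability read-out. Values are mean ± SD of three independent experiments.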

[4] = tested on: Cellular tumor antigen p53 (Homo sapiens), P04637 [Y220C]; assay: Stabilization of p53Y220C mutant (unknown origin) expressed in human NCI-H1299 cells assessed as increase in melting temperature incubated for 1 hr by CETSA analysis; assay type: cell-based
Procedure, shortened: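 CETSA: NCI-H1299 (p53Y220C) stable cells were treated with DMSO or 100 μM for 1 h, then heated from 32 to 50 °C. Soluble p53 was detected by Western blot. Results are representative of at least two independent experiments.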

NCI-H1299 [5] = assay: Antiproliferative activity against p53-null human NCI-H1299 cells assessed as reduction in cell viability at 0.47 to 15 uM incubated for 3 days by WST-8 assay; assay type: functional, cell-based; details: dose 0.47-15 µM, time 3.0 day
Procedure, shortened: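 p53-null NCI-H1299 cells were exposed to compound across the concentration series for 72 h before the viability read-out. Data are mean ± SD from three independent experiments.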

NUGC-3 = assay: Antiproliferative activity against human NUGC-3 cells harboring p53Y220C mutant assessed as inhibition of cell growth incubated for 72 hrs by WST-8 assay; assay type: functional
Procedure, shortened: (§2)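 BxPC3 or NUGC-3 cells were treated with DMSO or compound over a concentration range for 72 h before the viability read-out. Values are mean ± SD of technical triplicates from three biological experiments.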

BXPC-3 = assay: Antiproliferative activity against human BXPC-3 cells harboring p53Y220C mutant assessed as inhibition of cell growth incubated for 72 hrs by WST-8 assay; assay type: functional; procedure, shortened: as §2
[6] = Cytotoxicity against human U2OS cells harboring wild type p53 assessed as inhibition of cell growth at 10 uM incubated for 72 hrs by WST-8 assay; assay type: toxicity, cell-based
Procedure, shortened: (§3)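 U2OS (WT p53) or normal prostate PNT2 cells were treated for 72 h at the indicated concentrations. Viability is mean ± SD of technical triplicates from two biological experiments.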

[7] = tested on: Cellular tumor antigen p53 (Homo sapiens), P04637 [Y220C]; assay: Induction of p53Y220C mutant acetylation in human BXPC-3 cells expressing p300/CBP assessed as increase in p53 acetylation at lysine 382 residue at 1 to 10 uM incubated for 24 hrs by western blot analysis; assay type: cell-based; details: dose 1-10 µM
Procedure, shortened: (§4)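 BxPC3 or NUGC-3 cells, which endogenously carry p53Y220C, were dosed at 1, 3 or 10 μM (or DMSO) for 24 h. Lysates were immunoblotted for p53 and p53 K382ac, with vinculin loading control. Blots are representative of two independent experiments.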

[8] = tested on: Cellular tumor antigen p53 (Homo sapiens), P04637 [Y220C]; assay: Induction of p53Y220C mutant acetylation in human NUGC-3 cells expressing p300/CBP assessed as increase in p53 acetylation at lysine 382 residue at 1 to 10 uM incubated for 24 hrs by western blot analysis; assay type: cell-based; details: dose 1-10 µM; procedure, shortened: as §4
U2OS = assay: Cytotoxicity against human U2OS cells harboring wild type p53 assessed as inhibition of cell growth incubated for 72 hrs by WST-8 assay; assay type: toxicity, cell-based; procedure, shortened: as §3
NCI-H1299 [9] = assay: Antiproliferative activity against human NCI-H1299 cells expressing p53Y220C mutant and transfected with p300 siRNA assessed as reduction in cell viability at 0.47 to 15 uM incubated for 3 days by WST-8 assay; assay type: functional, cell-based; details: dose 0.47-15 µM, time 3.0 day
Procedure, shortened: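 NCI-H1299 p53Y220C cells were first transfected with p300 siRNA for 72 h, then exposed to compound across the concentration series for 72 h. Viability is mean ± SD from three independent experiments.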

[10] = tested on: Cellular tumor antigen p53 (Homo sapiens), P04637 [Y220C]; assay: Stabilization of FLAG-tagged p53Y220C mutant (unknown origin) expressed in human NCI-H1299 cells assessed as downregulation of E2F1 mRNA expression at 3 uM incubated for 24 hrs by RT-qPCR analysis; assay type: cell-based
Procedure, shortened: (§5)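 NCI-H1299 p53Y220C cells were treated with 3 μM or DMSO for 24 h, followed by RT-qPCR of p53 target genes. Each transcript was normalized to GAPDH, then expressed relative to the DMSO control. Values are mean ± SD from three independent experiments.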

[11] = tested on: CREB-binding protein/Histone acetyltransferase p300/Cellular tumor antigen p53 (Homo sapiens), P04637+Q09472+Q92793 [Y220C]; assay: Induction of interaction between FLAG-tagged p53Y220C mutant (unknown origin) and p300/CBP expressed in human NCI-H1299 cells assessed as ternary complex formation at 10 uM incubated for 24 hrs by co-immunoprecipitation analysis; assay type: cell-based
Procedure, shortened: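 NCI-H1299 p53-null and p53Y220C cells were treated with DMSO or compound at 10 μM for 24 h. p53-FLAG pull-down was followed by Western blotting for associated p300. Representative of two independent experiments.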

PNT2 = assay: Cytotoxicity against human PNT2 cells assessed as inhibition of cell growth incubated for 72 hrs by WST-8 assay; assay type: toxicity, cell-based; details: pnt2, 72 h; procedure, shortened: as §3
[12] = Cytotoxicity against human PNT2 cells assessed as inhibition of cell growth at 10 uM incubated for 72 hrs by WST-8 assay; assay type: toxicity, cell-based; procedure, shortened: as §3
[13] = tested on: Cellular tumor antigen p53 (Homo sapiens), P04637 [Y220C]; assay: Induction of FLAG-tagged p53Y220C mutant acetylation (unknown origin) expressed in human NCI-H1299 cells assessed as increase in p53 acetylation at lysine 382 residue at 10 uM incubated for 24 hrs by western blot analysis relative to control; assay type: cell-based; procedure, shortened: as §1
[14] = tested on: Cellular tumor antigen p53 (Homo sapiens), P04637 [Y220C]; assay: Stabilization of FLAG-tagged p53Y220C mutant (unknown origin) expressed in human NCI-H1299 cells assessed as upregulation of GADD45A mRNA expression at 3 uM incubated for 24 hrs by RT-qPCR analysis; assay type: cell-based; procedure, shortened: as §5
[15] = tested on: Cellular tumor antigen p53 (Homo sapiens), P04637 [Y220C]; assay: Stabilization of p53Y220C mutant (unknown origin) assessed as increase in melting temperature at 250 uM by […]
[16] = tested on: Cellular tumor antigen p53 (Homo sapiens), P04637 [Y220C]; assay: Stabilization of FLAG-tagged p53Y220C mutant (unknown origin) expressed in human NCI-H1299 cells assessed as upregulation of p21 mRNA expression at 3 uM incubated for 24 hrs by RT-qPCR analysis; assay type: cell-based; procedure, shortened: as §5

SMILES	Activity [1] [%]	Activity [2]	GI50 (NCI-H1299 [3]) [µM]	also measured
CCn1c2ccc(CNCCCCCCCCC(=O)NCCOc3ccc(CCc4nc5cc(-c6c(C)noc6C)ccc5n4CCN4CCOCC4)cc3F)cc2c2ccc(-c3cc(C)cs3)cc21	103	Active	5	–
CCn1c2ccc(CNCC(=O)NCCOc3ccc(CCc4nc5cc(-c6c(C)noc6C)ccc5n4CCN4CCOCC4)cc3F)cc2c2ccc(-c3cc(C)cs3)cc21	60	–	18	–
C=C(C)C(=O)n1cc(C)c2c(-c3ccc4c(c3)CCN(C)C4)cncc21	–	–	–	ΔTm [4]: 8.3 °C
CCn1c2ccc(CNC)cc2c2ccc(-c3cc(C)cs3)cc21	–	–	16	Activity (NCI-H1299 [5]): inactive; GI50 (NUGC-3): 10.1 µM; GI50 (BXPC-3): 14 µM; inhibition at 72 h, 10 µM [6]: 30%; Activity [7]: inactive; Activity [8]: inactive; GI50 (U2OS): > 10 µM; Activity (NCI-H1299 [9]): Active; Activity [10]: inactive; Activity [11]: inactive; GI50 (PNT2): > 10 µM; inhibition at 72 h, 10 µM [12]: ~30%; Activity [13]: 26%; Activity [14]: Active; ΔTm [15]: 3.7 °C; Activity [16]: Active
CCn1c2ccc(CNCCOCCOCCOCCOCCOCCC(=O)NCCOc3ccc(CCc4nc5cc(-c6c(C)noc6C)ccc5n4CCN4CCOCC4)cc3F)cc2c2ccc(-c3cc(C)cs3)cc21	184	Active	5	–
CCn1c2ccc(CNCCCCCCC(=O)NCCOc3ccc(CCc4nc5cc(-c6c(C)noc6C)ccc5n4CCN4CCOCC4)cc3F)cc2c2ccc(-c3cc(C)cs3)cc21	219	Active	4	–
CCn1c2ccc(CNCCC(=O)NCCOc3ccc(CCc4nc5cc(-c6c(C)noc6C)ccc5n4CCN4CCOCC4)cc3F)cc2c2ccc(-c3cc(C)cs3)cc21	70	–	13	–
CCn1c2ccc(CNCCOCCC(=O)NCCOc3ccc(CCc4nc5cc(-c6c(C)noc6C)ccc5n4CCN4CCOCC4)cc3F)cc2c2ccc(-c3cc(C)cs3)cc21	186	Active	4	–
CCn1c2ccc(CNCCCCCC(=O)NCCOc3ccc(CCc4nc5cc(-c6c(C)noc6C)ccc5n4CCN4CCOCC4)cc3F)cc2c2ccc(-c3cc(C)cs3)cc21	176	Active	4	–

— ChEMBL document CHEMBL5614410, “Design, Synthesis, and Evaluation of p53Y220C Acetylation Targeting Chimeras (AceTACs)” (J Med Chem, 2024)
